# Screening data from PubChem.
# Rows were chosen to be rich in hits. Some 1.7% of all compounds tested hit in one or more screens of this group.
# IDE inh: inhibits human insulin-degrading enzyme in HEK cells; P14735; FAbetaB cleavage, fluorescence polarization; inhibition, % at 5.59 µM; hit rate 0.41% among 320,000;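 active means percent inhibition above the average of all tested compounds plus 3 SD, set per screening campaign, cut at about 16% in these data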;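 further: IDE supplied by intact live HEK cells; FP after avidin binding of uncleaved biotin substrate so inhibition keeps polarization high; 0% = DMSO wells and 100% = 60 µM reference IDE inhibitor Ii1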
# TPT1 inh: inhibitors of Candida albicans tRNA 2'-phosphotransferase TPT1. recombinant caTPT1, FP RNA substrate dephosphorylation. inhibition, % at 5 µM. hit rate 0.81% among 300,000;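 active means inhibition above the mean of all tested compounds plus 3 SD, set per screening campaign, cut at about 24% in these data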;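 further: plate controls were DMSO alone for no effect and ferristatin control at 100 nM for full effect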
# IDE cell activ: boosts human insulin-degrading enzyme activity in HEK cells; P14735; FAbeta-B cleavage, fluorescence polarization; 0% vehicle, 100% cell-free pure enzyme wells; activation, % at 5.96 µM; hit rate 0.073% among 340,000; AID 493087;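 active means activation above the mean of all tested compounds plus 3 SD, set per screening campaign, cut at about 17% in these data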
# CSN deneddyl inh: CSN deneddylation inhibition; Q92905; Purified CSN, SCF-Nedd8-OG deneddylation, fluorescence polarization; inhibition, % at 12.5 µM; hit rate 0.38% among 360,000;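 active means pattern-corrected inhibition above about 35%, with an unprinted fluorescence ratio check between 0.5 and 1.5, limit read from the data, passing the limit was not always enough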;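 further: 0% = enzyme with substrate and 100% = substrate without enzyme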
# Target sequence (Q92905 whole entry, looked up, one chain of several): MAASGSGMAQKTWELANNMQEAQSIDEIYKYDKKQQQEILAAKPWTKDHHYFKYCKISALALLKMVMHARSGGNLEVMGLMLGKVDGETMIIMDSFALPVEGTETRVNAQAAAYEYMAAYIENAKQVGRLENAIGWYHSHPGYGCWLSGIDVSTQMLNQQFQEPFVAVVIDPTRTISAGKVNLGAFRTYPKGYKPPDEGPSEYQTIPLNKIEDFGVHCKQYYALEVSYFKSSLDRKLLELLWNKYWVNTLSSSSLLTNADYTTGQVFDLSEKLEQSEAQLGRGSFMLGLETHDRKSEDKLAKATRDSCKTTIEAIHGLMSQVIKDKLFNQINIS
#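 Assay system: HEK293T-derived human Csn5 enzyme; quantity: 0.24 nM enzyme; medium: Tris/NaCl/DTT buffer, pH 7.5; also added: substrate SCFSkp2-Nedd8OG, 10 nM; doses: 12.5 µM compound; schedule: 90 min reaction at room temperature; signal: FP; read-out: % inhibition of substrate cleavage by Csn5; benchmarks: substrate-only high control, full reaction low control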
# HNF4A DNA FP: change in binding of human HNF4 alpha to DNA. P41235. HNF4a-FITC DNA binding, fluorescence polarization, 1 h. activity change, % at 10 µM. hit rate 0.3% among 360,000. AID 1224865; in the data active means activity change above about 30%, passing the limit was not always enough
# Rpn11 block: blocks the human proteasome subunit Rpn11. human 26S proteasome, Ub4-pepOG fluorescence polarization; 20S core pre-blocked with epoxomicin. hit rate 0.59% among 360,000. O00487. inhibition, % at 20 µM;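 active means inhibition at 20 µM, scaled to each plate's controls, above about 33%, limit read from the data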
# Rpn11 confirm: Rpn11 inhibition confirmation, single concentration; shares compounds with Rpn11 block; purified human 26S proteasome, Ub4-pepOG fluorescence polarization; proteasome pretreated with epoxomicin; inhibition, % at 20 µM; hit rate 29% among 1,900
# MMP-2 counter-1: counter-screen for RPN11 inhibitors: inhibition of human MMP-2 | shares compounds with Rpn11 block | hit rate 4% among 1,900 | inhibition, % at 20 µM | recombinant MMP-2, FRET peptide cleavage fluorescence;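 further: human MMP-2 activated beforehand with APMA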
# Thrombin inh: counter-screen for RPN11 inhibitors: inhibition of bovine thrombin; hit rate 13% among 1,900; bovine thrombin cleavage of Ub4-pepOG, fluorescence polarization; inhibition, % at 20 µM; AID 602333; shares compounds with Rpn11 block;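 active means mean inhibition at least 40% at 20 µM, or signal 3 deviations below plate average, so some actives read negative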;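 further: plate controls were thrombin with DMSO for no effect and buffer wells lacking thrombin for full effect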
# CSN5 deneddyl: Csn5 (human) deneddylation inhibition, single-concentration validation; inhibition, % at 16.6 µM; Csn5 deneddylation of SCF-Nedd8OG, fluorescence polarization, 90 min; AID 720654; shares compounds with CSN deneddyl inh; hit rate 62% among 540; in the data active means inhibition above about 50%;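 further: 0% = DMSO with enzyme and 100% = no enzyme wells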
# MMP-2 counter-2: MMP-2 (human) inhibition, counter-screen for CSN hits | hit rate 33% among 540 | recombinant MMP-2, FRET substrate fluorescence, 60 min | shares compounds with CSN deneddyl inh | inhibition, % at 16.6 µM;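 active means corrected plate-normalized z-score of 5 or more, or -5 or less, or inhibition of 15% or more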;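 further: plate controls were DMSO wells with enzyme for no effect and buffer wells lacking MMP-2 for full effect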
# Thrombin counter: blocks bovine thrombin in a CSN deneddylation counter-screen; shares compounds with CSN deneddyl inh; hit rate 49% among 540; AID 720656; inhibition, % at 16.6 µM; bovine thrombin cleavage of Ub4-pepOG, fluorescence polarization;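 active means inhibition at or above a set limit, with a fluorescence interference ratio between 0.5 and a set maximum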
# * = called active by the depositor; . = not tested or not shown; + = active, no number. Unless noted, no stated cut-off is given here; in the data, active means inhibition above about 40%; inactive means the rest.
SMILES,IDE inh,TPT1 inh,IDE cell activ,CSN deneddyl inh,HNF4A DNA FP,Rpn11 block,Rpn11 confirm,MMP-2 counter-1,Thrombin inh,CSN5 deneddyl,MMP-2 counter-2,Thrombin counter
Fc1ccc(-[n+]2nc(Nc3ccccc3)sc2-c2c3ccccc3cc3ccccc23)cc1,7,-4,3,-2,0,5,.,.,.,.,.,.
Cc1cc(C)c2nc(N3C(=O)C(O)=C(C(=O)c4ccco4)C3c3ccco3)sc2c1 (stereo not given),-1,5,-3,35*,-15,39*,34,10,37,.,10,-6
Cc1cccc(N2CCN(C(=O)c3ccc4c(c3)OCCO4)CC2)c1C,2,1,-1,4,-2,-9,.,.,.,.,.,.
CCN1/C(=C/c2ccc3cc(C)cc(C)c3[n+]2CC)Sc2cc(C)ccc21,.,.,-186,81*,151*,170*,89*,-93,135*,16,64*,23*
COc1cc(Cl)cc(/C=N\NC(=O)c2ccc3c(c2)OCO3)c1O,.,.,.,99*,6,97*,134*,23,76*,-79,23*,4
COC(=O)c1ccc(COc2ccc(/C=C(\C#N)c3nc4ccccc4[nH]3)cc2OC)o1,3,3,-6,57*,26,138*,127*,-150,90*,-68,-5,41*
Cc1cccc(N2CC(C(=O)Nc3nnc(SCCN4CCOCC4)s3)CC2=O)c1 (stereo not given),2,11,3,-1,3,22,.,.,.,.,.,.
O=C(Nc1ccc(C2=NCCN2)cc1)c1ccc(C(=O)Nc2ccc(C3=NCCN3)cc2)c(Cl)c1,6,2,-10,114*,61,90*,69*,47*,10,-48,72*,-4
CC(C)(C)c1ccc(NC(=O)c2ccsc2)cc1,2,3,.,3,-2,-12,.,.,.,.,.,.
O=C(Nc1ccc(Nc2ccccc2)cc1)c1ccc(Cl)cc1,7,-6,-3,105,1,-1,.,.,.,.,.,.
C=CCn1c(N)c(C(=O)NCC2CCCO2)c2nc3ccccc3nc21 (stereo not given),5,3,1,36*,5,43*,-7,-36,-22,101*,1,0
COc1cc(NS(=O)(=O)c2ccc(NC(=S)NC(=O)/C=C/c3ccco3)cc2)ncn1,.,.,7,49*,-42,42*,78*,24,47*,61*,23*,22*
O=[N+]([O-])c1cccc(/C=C/c2ccc3cccc(O)c3n2)c1,4,-1,6,-5,2,4,.,.,.,.,.,.
CCC(c1nnc(SCc2nc3ccccc3s2)n1Cc1ccccc1)N(C)C (stereo not given),3,8,6,-4,2,10,.,.,.,.,.,.
CC1(c2ccccc2Cl)NC(=O)N(CC(=O)c2ccc3c(c2)OCO3)C1=O (stereo not given),3,0,2,-3,-5,-2,.,.,.,.,.,.
Cc1cc(N2CCN(c3ccc([N+](=O)[O-])c4cccnc34)CC2)c2ccccc2n1,2,4,-2,59*,138,45*,48*,-64,-18,105*,-7,-1
